For orientation: MIC means the smallest concentration in the dilution series that meets the test's criterion for growth inhibition. Read a low MIC as greater potency.

Converted amounts (≈) assume the structure as drawn. The source made the active and inactive calls. Square brackets hold non-standard residues; d marks the D form. Peptide text beside a SMILES is read from it. Orn = NCCC[C@H](N)C(=O)O

Experimental findings from ChEMBL document CHEMBL1145396, “High-throughput synthesis and screening of cyclic peptide antibiotics” (J Med Chem, 2007) are described below.

In series [1] the test system is Staphylococcus epidermidis. Nature of the series: Antimicrobial activity against Staphylococcus epidermidis at 32 ug/mL. In kind it is functional, organism-based.
In series [2] the test system is Escherichia coli. Kind of series: Antimicrobial activity against Escherichia coli. In kind it is functional. In outline: (§1)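 Microtiter broth assay. Peptide stock in 30% DMSO/water, neutralized with sodium phosphate pH 7.0, added to a 1000-fold diluted overnight bacterial culture (1:5 into final volume). Incubated 7 h at 37 °C. Growth scored visually.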
Series [3] has as its system Bacillus subtilis. Nature of the series: Antimicrobial activity against Bacillus subtilis at 32 ug/mL. In kind it is functional.
Series [4] concerns Escherichia coli. Kind of series: Antimicrobial activity against Escherichia coli at 32 ug/mL. It counts as functional, organism-based.
Series [5] has as its system Enterococcus faecalis. Kind of series: Antimicrobial activity against Enterococcus faecalis at 32 ug/mL. In kind it is functional, organism-based.
Series [6] relates to Bacillus subtilis. Nature of the series: Antimicrobial activity against Bacillus subtilis. It counts as functional. In outline:
as §1

The nature of series [7]: Ratio of MHC for human RBC to MIC for Bacillus subtilis. It counts as functional.
Series [8] relates to Enterococcus faecalis. Nature of the series: Antimicrobial activity against Enterococcus faecalis. It counts as functional. In outline: as §1
For series [9], the system named is Staphylococcus epidermidis. Nature of the series: Antimicrobial activity against Staphylococcus epidermidis. In kind it is functional. An outline of the steps:
as §1

A short description of series [10]: Toxicity assessed as hemolytic activity in human RBC. In kind it is cell-based. Particulars: erythrocyte. An outline of the steps: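 Peptide stocks were serially diluted 2-fold in water, then mixed with fresh human erythrocytes diluted 100-fold in PBS pH 7.4. Incubated overnight at room temperature and inspected visually for lysis. MHC was taken as the lowest concentration lysing half of the cells.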

`CCCNC(=O)C[C@@H]1NC(=O)[C@@H](CCCNC(=N)N)NC(=O)[C@H](Cc2ccccc2)NC(=O)[C@@H]2CCCN2C(=O)[C@@H](Cc2ccccc2)NC(=O)[C@@H]2CCCN2C(=O)[C@H](CCCN)NC(=O)[C@H](C(C)C)NC(=O)[C@H](Cc2ccc(O)cc2)NC(=O)[C@@H](C)NC1=O`: the result (in series [1]; with Bacillus subtilis [3]; in the series on Escherichia coli [4]; with Enterococcus faecalis [5]) was inactive. Moreover, the MIC in the series on Escherichia coli [2] was 32 µg/mL (≈ 25.6 µM); with Bacillus subtilis [6], > 32 µg/mL.

Regarding `CCCNC(=O)C[C@@H]1NC(=O)[C@@H](CCCCN)NC(=O)[C@H](Cc2ccccc2)NC(=O)[C@@H]2CCCN2C(=O)[C@@H](Cc2ccccc2)NC(=O)[C@@H]2CCCN2C(=O)[C@H](CCCN)NC(=O)[C@H](C(C)C)NC(=O)[C@H](Cc2ccc(O)cc2)NC(=O)[C@H](Cc2ccc(F)cc2)NC1=O`, the outcome (in series [1]; in the series with Bacillus subtilis [3]; in the series with Escherichia coli [4]; with Enterococcus faecalis [5]) was inactive. For the same molecule, the MIC with Escherichia coli [2] was 32 µg/mL (≈ 24.3 µM); in the series with Bacillus subtilis [6] it was > 32 µg/mL.

Take `CCCNC(=O)C[C@H]1NC(=O)[C@@H](CCCNC(=N)N)NC(=O)[C@H](Cc2ccccc2)NC(=O)[C@@H]2CCCN2C(=O)[C@@H](Cc2ccccc2)NC(=O)[C@H](Cc2ccc(F)cc2)NC(=O)[C@H](CCCN)NC(=O)[C@H](C(C)C)NC(=O)[C@H](Cc2ccc(O)cc2)NC(=O)CNC1=O`: the Ratio in series [7] is 8.

In the case of `CCCNC(=O)C[C@H]1NC(=O)[C@@H](CCCCN)NC(=O)[C@H](Cc2ccccc2)NC(=O)[C@@H]2CCCN2C(=O)[C@@H](Cc2ccccc2)NC(=O)[C@@H]2CCCN2C(=O)[C@H](CCCN)NC(=O)[C@H](C(C)C)NC(=O)[C@H](Cc2ccc(O)cc2)NC(=O)[C@H](Cc2ccc(F)cc2)NC1=O`, the MIC came out at 8 µg/mL (≈ 6.09 µM) against Enterococcus faecalis [8], 32 µg/mL (≈ 24.3 µM) in series [9], 32 µg/mL (≈ 24.3 µM) with Escherichia coli [2] and 4 µg/mL (≈ 3.04 µM) against Bacillus subtilis [6]. In addition, the Ratio in series [7] was found to be 32. In addition, the Activity in [10] is 128 µg/mL.

As for `CCCNC(=O)C[C@@H]1NC(=O)[C@@H](Cc2ccccc2)NC(=O)[C@H](Cc2ccccc2)NC(=O)[C@@H]2CCCN2C(=O)[C@@H](Cc2ccccc2)NC(=O)CNC(=O)[C@H](CCCN)NC(=O)[C@H](C(C)C)NC(=O)[C@H](Cc2ccc(O)cc2)NC(=O)[C@H](CCCCN)NC1=O`, the minimal inhibitory concentration (MIC) came out at 32 µg/mL (≈ 25.5 µM) with Enterococcus faecalis [8], 16 µg/mL (≈ 12.7 µM) in series [9] and 8 µg/mL (≈ 6.37 µM) against Bacillus subtilis [6]. Moreover, the Ratio in series [7] is 8. Also, the result with Escherichia coli [4] was inactive. In addition, the Activity in [10] was 64 µg/mL.

On to `CCCNC(=O)C[C@@H]1NC(=O)[C@@H](CCCNC(=N)N)NC(=O)[C@H](Cc2ccccc2)NC(=O)[C@@H]2CCCN2C(=O)[C@@H](Cc2ccccc2)NC(=O)[C@H](Cc2ccc(F)cc2)NC(=O)[C@H](CCCN)NC(=O)[C@H](C(C)C)NC(=O)[C@H](Cc2ccc(O)cc2)NC(=O)CNC1=O` [listing 1 of 2 here], for which the MIC in the series on Enterococcus faecalis [8] turned out to be 2 µg/mL (≈ 1.54 µM); in series [9], 1 µg/mL (≈ 0.768 µM); against Escherichia coli [2], 4 µg/mL (≈ 3.07 µM); with Bacillus subtilis [6], 1 µg/mL (≈ 0.768 µM).

As to `CCCNC(=O)C[C@@H]1NC(=O)[C@@H](Cc2ccccc2)NC(=O)[C@H](Cc2ccccc2)NC(=O)[C@@H]2CCCN2C(=O)[C@@H](Cc2ccccc2)NC(=O)CN(C)C(=O)[C@H](CCCN)NC(=O)[C@H](C(C)C)NC(=O)[C@H](Cc2ccc(O)cc2)NC(=O)[C@@H](Cc2ccccc2)NC1=O`, the MIC in the series on Escherichia coli [2] and in the series with Bacillus subtilis [6] was 32 µg/mL (≈ 24.8 µM) each time.

On to `CCCNC(=O)C[C@@H]1NC(=O)[C@@H](CCCNC(=N)N)NC(=O)[C@H](Cc2ccccc2)NC(=O)[C@@H]2CCCN2C(=O)[C@@H](Cc2ccccc2)NC(=O)[C@H](Cc2ccc(F)cc2)NC(=O)[C@H](CCCN)NC(=O)[C@H](C(C)C)NC(=O)[C@H](Cc2ccc(O)cc2)NC(=O)[C@H](CO)NC1=O`, for which the MIC was 8 µg/mL (≈ 6 µM) against Enterococcus faecalis [8], 2 µg/mL (≈ 1.5 µM) in series [9], 16 µg/mL (≈ 12 µM) against Escherichia coli [2] and 2 µg/mL (≈ 1.5 µM) in the series with Bacillus subtilis [6]. In series [7], the Ratio is 8. In addition, in [10], the Activity was found to be 16 µg/mL.

Consider `CC(C)C[C@@H]1NC(=O)[C@H](CCCN)NC(=O)[C@H](C(C)C)NC(=O)[C@H](Cc2ccc(O)cc2)NC(=O)[C@H](CCC(N)=O)NC(=O)[C@H](CC(N)=O)NC(=O)[C@@H](Cc2ccccc2)NC(=O)[C@H](Cc2ccccc2)NC(=O)[C@@H]2CCCN2C(=O)[C@@H](Cc2ccccc2)NC1=O` [TYROCIDINE A] (cyclo(F[dF]NQYV[Orn]L[dF]P)), for which the MIC in the series on Enterococcus faecalis [8] stood at 1 µg/mL (≈ 0.787 µM); in series [9], 1 µg/mL (≈ 0.787 µM); against Escherichia coli [2], 8 µg/mL (≈ 6.3 µM); with Bacillus subtilis [6], 1 µg/mL (≈ 0.787 µM). Further, in series [7], the Ratio turned out to be 2. In series [10], the Activity is 2 µg/mL.

For the molecule `CCCNC(=O)C[C@H]1NC(=O)[C@@H](CCCCN)NC(=O)[C@H](Cc2ccccc2)NC(=O)[C@@H]2CCCN2C(=O)[C@@H](Cc2ccccc2)NC(=O)[C@H](Cc2ccc(O)cc2)NC(=O)[C@H](CCCN)NC(=O)[C@H](C(C)C)NC(=O)[C@H](Cc2ccc(O)cc2)NC(=O)[C@H](CCCCN)NC1=O`, the MIC against Enterococcus faecalis [8] came out at 16 µg/mL (≈ 11.9 µM); in [9], 4 µg/mL (≈ 2.98 µM); against Escherichia coli [2], 16 µg/mL (≈ 11.9 µM); with Bacillus subtilis [6], 2 µg/mL (≈ 1.49 µM). The Ratio in series [7] came to 32. For the same molecule, the Activity in [10] stood at 64 µg/mL.

`CCCNC(=O)C[C@@H]1NC(=O)[C@@H](CCCNC(=N)N)NC(=O)[C@H](Cc2ccccc2)NC(=O)[C@@H]2CCCN2C(=O)[C@@H](Cc2ccccc2)NC(=O)[C@@H](CC(C)C)NC(=O)[C@H](CCCN)NC(=O)[C@H](C(C)C)NC(=O)[C@H](Cc2ccc(O)cc2)NC(=O)[C@H](CCCCN)NC1=O`: the MIC with Enterococcus faecalis [8] turned out to be 16 µg/mL (≈ 12.1 µM); in series [9], 8 µg/mL (≈ 6.05 µM); in the series with Escherichia coli [2], 32 µg/mL (≈ 24.2 µM); in the series on Bacillus subtilis [6] it was 8 µg/mL (≈ 6.05 µM). Moreover, the Ratio in series [7] was determined as 16. The Activity in series [10] is 128 µg/mL.

In the case of `CCCNC(=O)C[C@@H]1NC(=O)[C@@H](CCCNC(=N)N)NC(=O)[C@H](Cc2ccccc2)NC(=O)[C@@H]2CCCN2C(=O)[C@@H](Cc2ccccc2)NC(=O)[C@H](Cc2ccc(F)cc2)NC(=O)[C@H](CCCN)NC(=O)[C@H](C(C)C)NC(=O)[C@H](Cc2ccc(O)cc2)NC(=O)CNC1=O` [listing 2 of 2 here], the Activity in [10] came to 16 µg/mL.

For `CCCNC(=O)C[C@@H]1NC(=O)[C@@H](CCCCN)NC(=O)[C@H](Cc2ccccc2)NC(=O)[C@@H]2CCCN2C(=O)[C@@H](Cc2ccccc2)NC(=O)[C@H](Cc2ccc(O)cc2)NC(=O)[C@H](CCCN)NC(=O)[C@H](C(C)C)NC(=O)[C@H](Cc2ccc(O)cc2)NC(=O)[C@H](CCCCN)NC1=O`, the MIC came out at 16 µg/mL (≈ 11.9 µM) against Enterococcus faecalis [8], 4 µg/mL (≈ 2.98 µM) in series [9], 32 µg/mL (≈ 23.8 µM) against Escherichia coli [2] and 4 µg/mL (≈ 2.98 µM) with Bacillus subtilis [6]. The Ratio in series [7] is 32. For the same molecule, in series [10], the Activity was found to be 128 µg/mL.

In the case of `CCCNC(=O)C[C@H]1NC(=O)[C@@H](CCCNC(=N)N)NC(=O)[C@H](Cc2ccccc2)NC(=O)[C@@H]2CCCN2C(=O)[C@@H](Cc2ccccc2)NC(=O)[C@@H]2CCCN2C(=O)[C@H](CCCN)NC(=O)[C@H](C(C)C)NC(=O)[C@H](Cc2ccc(O)cc2)NC(=O)[C@@H](C)NC1=O`, the result (in [1]; with Escherichia coli [4]; in the series with Enterococcus faecalis [5]) was inactive. Also, in series [7], the Ratio was determined as 1024. In addition, in the series with Bacillus subtilis [3], the MIC worked out at 0.5 µg/mL (≈ 0.4 µM). In addition, in [10], the Activity was 514 µg/mL.

Turning to `CCCNC(=O)C[C@@H]1NC(=O)[C@@H](CCCNC(=N)N)NC(=O)[C@H](Cc2ccccc2)NC(=O)[C@@H]2CCCN2C(=O)[C@@H](Cc2ccccc2)NC(=O)[C@H](Cc2ccc(F)cc2)NC(=O)[C@H](CCCN)NC(=O)[C@H](C(C)C)NC(=O)[C@H](Cc2ccc(O)cc2)NC(=O)[C@H](CCCNC(=N)N)NC1=O`, the MIC with Enterococcus faecalis [8] was 8 µg/mL (≈ 5.71 µM); in series [9] it was 4 µg/mL (≈ 2.85 µM); with Escherichia coli [2], 8 µg/mL (≈ 5.71 µM); against Bacillus subtilis [6], 1 µg/mL (≈ 0.713 µM). Further, the Ratio in series [7] was 4. In [10], the Activity came to 8 µg/mL.

Take `CCCNC(=O)C[C@@H]1NC(=O)[C@@H](CCCNC(=N)N)NC(=O)[C@H](Cc2ccccc2)NC(=O)[C@@H]2CCCN2C(=O)[C@@H](Cc2ccccc2)NC(=O)[C@@H](CC(N)=O)NC(=O)[C@H](CCCN)NC(=O)[C@H](C(C)C)NC(=O)[C@H](Cc2ccc(O)cc2)NC(=O)[C@@H](CC(C)C)NC1=O`: the MIC was 32 µg/mL (≈ 24.5 µM) against Escherichia coli [2] and 8 µg/mL (≈ 6.12 µM) against Bacillus subtilis [6].
